From ChEMBL document CHEMBL2321866 (J Med Chem, 2013)
Active and inactive are the calls of the source. No cut-off for these calls is given here.

Key:
Cannabinoid receptor 2 [1] = biological target: T1, Cannabinoid receptor 2 (Homo sapiens, UniProt P34972); assay: Displacement of [3H]CP-55,940 from CB2 receptor (unknown origin) after 1 hr by scintillation counting analysis
Cannabinoid receptor 1 = Cannabinoid receptor 1 (Homo sapiens, UniProt P21554)
Homo sapiens = species on record: Homo sapiens; assay: Selectivity index, ratio of Ki for CB1 receptor (unknown origin) to Ki for CB2 receptor (unknown origin)
RAW264.7 [2] = assay: Cytotoxicity against mouse RAW264.7 cells assessed as cell viability at 5 uM after 3 days by MTT assay; assay type: cell-based; settings: raw264.7, 72 h
Method in brief: (§1)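 Survival measured by MTT and expressed as percent of vehicle control. Mean ± S.E.M. of experiments run in triplicate.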

RAW264.7 [3] = assay: Cytotoxicity against mouse RAW264.7 cells assessed as cell viability at 2.5 uM after 3 days by MTT assay relative to vehicle-treated control; assay type: cell-based; settings: raw264.7, 72 h; method in brief: as §1
RAW264.7 [4] = assay: Cytotoxicity against mouse RAW264.7 cells assessed as cell viability at […] after 3 days by MTT assay; assay type: cell-based; settings: raw264.7, 72 h
RAW264.7 [5] = assay: Inhibition of RANKL-induced osteoclastogenesis in mouse RAW264.7 cells at 10 uM after 5 days by TRAP assay relative to control; assay type: functional; settings: RAW264.7, 120 h
Method in brief: (§2)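 RAW 264.7 murine monocytic cells were seeded at 3 × 10^3 per well and cultured 24 h in αMEM with 10% FBS. Medium was then replaced with the same medium containing RANKL (15 ng/mL) plus test compound. […] Mean of three experiments, each in triplicate.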

Cannabinoid receptor 2 [6] = biological target: T1, Cannabinoid receptor 2; assay: Inverse agonist activity at human CB2 receptor expressed in CHO cells assessed as increase in forskolin-induced cAMP production after 45 mins in presence of phosphodiesterase inhibitor RO20-1724; assay type: functional, cell-based
RAW264.7 [7] = assay: Cytotoxicity against mouse RAW264.7 cells assessed as cell viability at 5 to 10 uM after 3 days by MTT assay; assay type: cell-based; settings: raw264.7, 72 h; method in brief: as §1
RAW264.7 [8] = assay: Inhibition of RANKL-induced osteoclastogenesis in mouse RAW264.7 cells at 1 uM after 5 days by TRAP assay relative to control; assay type: functional; method in brief: as §2
RAW264.7 [9] = assay: Inhibition of RANKL-induced osteoclastogenesis in mouse RAW264.7 cells after 5 days by TRAP assay; assay type: functional, cell-based
Method in brief: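 RAW 264.7 cells, 3×10^3 per well, grown 24 h in αMEM/10% FBS, then switched to medium with RANKL (15 ng/mL) plus compound (0.1–10 µM). After 5 days cells fixed and TRAP-stained; TRAP+ cells with more than three nuclei scored as osteoclasts. Mean of three experiments in triplicate.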

RAW264.7 [10] = assay: Inhibition of RANKL-induced osteoclastogenesis in mouse RAW264.7 cells at 0.1 uM after 5 days by TRAP assay relative to control; assay type: functional; settings: RAW264.7, 120 h; method in brief: as §2

Sequence of Cannabinoid receptor 1 (P21554 whole entry): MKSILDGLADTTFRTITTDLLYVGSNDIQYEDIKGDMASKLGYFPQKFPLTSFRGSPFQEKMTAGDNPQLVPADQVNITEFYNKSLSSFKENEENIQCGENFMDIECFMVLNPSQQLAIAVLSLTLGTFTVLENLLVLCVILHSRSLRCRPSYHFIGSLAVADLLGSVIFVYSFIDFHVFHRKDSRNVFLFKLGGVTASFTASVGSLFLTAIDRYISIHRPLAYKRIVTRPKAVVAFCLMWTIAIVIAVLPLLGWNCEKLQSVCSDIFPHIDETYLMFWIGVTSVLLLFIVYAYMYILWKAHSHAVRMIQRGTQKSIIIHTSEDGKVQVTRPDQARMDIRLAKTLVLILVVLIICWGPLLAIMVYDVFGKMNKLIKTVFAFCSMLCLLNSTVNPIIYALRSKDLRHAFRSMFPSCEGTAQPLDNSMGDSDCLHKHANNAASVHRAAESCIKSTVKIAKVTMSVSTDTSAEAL
T1 sequence (P34972 whole entry): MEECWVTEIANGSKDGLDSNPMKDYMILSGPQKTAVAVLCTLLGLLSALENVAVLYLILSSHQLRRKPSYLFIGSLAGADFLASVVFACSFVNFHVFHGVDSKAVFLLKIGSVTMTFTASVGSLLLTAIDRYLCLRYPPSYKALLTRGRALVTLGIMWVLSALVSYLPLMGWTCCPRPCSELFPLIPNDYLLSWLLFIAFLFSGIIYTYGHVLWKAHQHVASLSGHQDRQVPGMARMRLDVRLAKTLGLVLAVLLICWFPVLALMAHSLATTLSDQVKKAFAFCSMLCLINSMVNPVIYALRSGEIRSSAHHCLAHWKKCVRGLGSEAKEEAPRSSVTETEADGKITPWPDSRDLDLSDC

| SMILES | Ki (Cannabinoid receptor 2 [1]; read-out: Ki) | Ratio Ki (Homo sapiens) | further results |
| --- | --- | --- | --- |
| CCN(CC)c1ccc(CN(C(=O)Cc2ccccc2)[C@]23C[C@H]4C[C@H](C[C@H](C4)C2)C3)cc1 | 38 nM | > 333 | Ki (Cannabinoid receptor 1): > 20000 nM |
| CCN(CC)c1ccc(CN(C(=O)C2CCCCC2)c2ccc(Cl)cc2)cc1 | 164 nM | 121 | Ki (Cannabinoid receptor 1): > 20000 nM |
| CCN(CC)c1ccc(CN(c2ccc(C)cc2)S(=O)(=O)c2ccc(Cl)cc2)cc1 | 3 nM | – | – |
| CCCCCCCN(Cc1ccc(N(CC)CC)cc1)S(=O)(=O)c1ccc(OC(C)C)cc1 | > 20000 nM | – | – |
| CCCCCCCN(Cc1ccc(N(CC)CC)cc1)C(=O)c1ccc(N(C)C)cc1 | 1280 nM | – | – |
| Cc1ccc(S(=O)(=O)N(CCc2ccc(Cl)cc2)S(=O)(=O)c2ccc(C)cc2)cc1 | 192 nM | 26 | – |
| CCN(CC)c1ccc(CN(c2ccc(Cl)cc2)S(=O)(=O)c2ccc(OC)cc2)cc1 | 14 nM | > 1430 | Activity (RAW264.7 [2]): Toxic; Activity (RAW264.7 [3]): Non-toxic; Activity (RAW264.7 [4]): Non-toxic; inhibition at 10 µM (RAW264.7 [5]): > 95%; EC50 (Cannabinoid receptor 2 [6]): 16.4 nM; Ki (Cannabinoid receptor 1): > 20000 nM; Activity (RAW264.7 [7]): Toxic; inhibition (RAW264.7 [8]): Active; inhibition (RAW264.7 [9]): Dose-dependent effect |
| CCN(CC)c1ccc(CN([C@]23C[C@H]4C[C@H](C[C@H](C4)C2)C3)S(=O)(=O)c2ccc(Cl)cc2)cc1 | 173 nM | 11 | Ki (Cannabinoid receptor 1): 2030 nM |
| CCN(CC)c1ccc(CN(C(=O)Cc2ccc(Cl)cc2)c2ccc(C)cc2)cc1 | 107 nM | 29 | – |
| CCN(CC)c1ccc(CN(C(=O)C2CCCCC2)c2ccc(C)cc2)cc1 | 222 nM | 0.9 | – |
| CCN(CC)c1ccc(CN(c2ccc(C)cc2)S(=O)(=O)c2cccc(C)c2)cc1 | 5.8 nM | 37 | – |
| CCCCCCCN(Cc1ccc(N(CC)CC)cc1)C(=O)Cc1ccc(Cl)cc1 | 696 nM | – | – |
| CCCCCCCC(=O)N(CCCCCCC)Cc1ccc(N(CC)CC)cc1 | > 20000 nM | – | – |
| CCCCCCCN(Cc1ccc(N(CC)CC)cc1)S(=O)(=O)c1ccc(C(C)C)cc1 | 13000 nM | – | – |
| CCN(CC)c1ccc(CN(c2ccc(C)cc2)S(=O)(=O)c2ccc(C(C)C)cc2)cc1 | 4.3 nM | 782 | – |
| CCN(CC)c1ccc(CN(C(=O)C2CCCCC2)[C@]23C[C@H]4C[C@H](C[C@H](C4)C2)C3)cc1 | 35 nM | > 571 | Ki (Cannabinoid receptor 1): > 20000 nM |
| CCCCCCCN(Cc1ccc(N(CC)CC)cc1)S(=O)(=O)c1ccc(Cl)cc1 | 6740 nM | – | – |
| CCN(CC)c1ccc(CN([C@]23C[C@H]4C[C@H](C[C@H](C4)C2)C3)S(=O)(=O)c2ccc(C(C)C)cc2)cc1 | 457 nM | – | – |
| CCN(CC)c1ccc(CN(c2ccc(C)cc2)S(=O)(=O)c2ccc(F)cc2)cc1 | 5.6 nM | 153 | – |
| CCN(CC)c1ccc(CN(C(=O)Cc2ccc(Cl)cc2)[C@]23C[C@H]4C[C@H](C[C@H](C4)C2)C3)cc1 | – | – | Ki (Cannabinoid receptor 1): > 20000 nM |
| CCN(CC)c1ccc(CN([C@]23C[C@H]4C[C@H](C[C@H](C4)C2)C3)S(=O)(=O)c2ccc(C)cc2)cc1 | – | – | Ki (Cannabinoid receptor 1): > 20000 nM |
| CCN(CC)c1ccc(CN(c2ccc(C)cc2)S(=O)(=O)c2ccc(OC)cc2)cc1 | 0.5 nM | 2590 | Activity (RAW264.7 [2]): Toxic; Activity (RAW264.7 [3]): Non-toxic; inhibition at 10 µM (RAW264.7 [5]): 100%; EC50 (Cannabinoid receptor 2 [6]): 42.7 nM; Activity (RAW264.7 [7]): Toxic; inhibition at 1 µM (RAW264.7 [8]; RAW264.7, 120 h): 97%; inhibition at 0.1 µM (RAW264.7 [10]): 46%; inhibition (RAW264.7 [9]): Dose-dependent effect |
| CCCCCCCN(Cc1ccc(N(CC)CC)cc1)S(=O)(=O)c1ccc(F)cc1 | 1100 nM | – | – |

| SMILES | Ki (Cannabinoid receptor 2 [1]; read-out: Ki) | Ratio Ki (Homo sapiens) | further results |
| --- | --- | --- | --- |
| CCN(CC)c1ccc(CN(c2ccc(Cl)cc2)S(=O)(=O)c2ccc(C)cc2)cc1 | 37 nM | 3.7 | – |
| CCCCCCCC(=O)N(Cc1ccc(N(CC)CC)cc1)[C@]12C[C@H]3C[C@H](C[C@H](C3)C1)C2 | 638 nM | – | – |
| CCCCCCCN(Cc1ccc(N(CC)CC)cc1)S(=O)(=O)c1ccc(OC)cc1 | 5190 nM | – | – |
| CCN(CC)c1ccc(CN(c2ccc(Cl)cc2)S(=O)(=O)c2ccc(Cl)cc2)cc1 | 36 nM | 183 | – |
| CCCCCCCN(Cc1ccc(N(CC)CC)cc1)S(=O)(=O)c1cccc(C)c1 | 2300 nM | – | – |
| CCN(CC)c1ccc(CN[C@]23C[C@H]4C[C@H](C[C@H](C4)C2)C3)cc1 | 20000 nM | – | – |
| CCCCCCCN(Cc1ccc(N(CC)CC)cc1)S(=O)(=O)Cc1ccccc1 | 273 nM | – | – |
| CCN(CC)c1ccc(CN(C(=O)Cc2ccc(Cl)cc2)c2ccc(Cl)cc2)cc1 | 136 nM | 147 | – |
| CCN(CC)c1ccc(CN(c2ccc(C)cc2)S(=O)(=O)c2ccccc2)cc1 | 3.4 nM | 151 | EC50 (Cannabinoid receptor 2 [6]): 609 nM |
| CCCCCCCN(Cc1ccc(N(CC)CC)cc1)S(=O)(=O)CCCC | – | – | Ki (Cannabinoid receptor 2 [1]; read-out: pKi (converted)): 697 nM |
| CCCCCCCN(Cc1ccc(N(CC)CC)cc1)C(=O)Cc1ccccc1 | 1310 nM | – | – |
| CCN(CC)c1ccc(CN(C(=O)Cc2ccccc2)c2ccc(C)cc2)cc1 | 72 nM | > 277 | Ki (Cannabinoid receptor 1): > 20000 nM |
| CCN(CC)c1ccc(CN([C@]23C[C@H]4C[C@H](C[C@H](C4)C2)C3)S(=O)(=O)c2ccc(F)cc2)cc1 | 25 nM | – | EC50 (Cannabinoid receptor 2 [6]): 268 nM; Ki (Cannabinoid receptor 1): 4270 nM |
| CCN(CC)c1ccc(CN(c2ccc(Cl)cc2)S(=O)(=O)c2ccc(C(C)C)cc2)cc1 | 222 nM | – | – |
| CCN(CC)c1ccc(CN(c2ccc(Cl)cc2)S(=O)(=O)c2cccc(C)c2)cc1 | 2.8 nM | – | – |
| CCN(CC)c1ccc(CNc2ccc(Cl)cc2)cc1 | 6740 nM | – | – |
| CCCCCCCN(Cc1ccc(N(CC)CC)cc1)C(=O)C1CCCCC1 | 212 nM | – | – |
| CCN(CC)c1ccc(CN([C@]23C[C@H]4C[C@H](C[C@H](C4)C2)C3)S(=O)(=O)c2cccc(C)c2)cc1 | 19 nM | – | Activity (RAW264.7 [4]): Non-toxic; inhibition at 10 µM (RAW264.7 [5]): > 95%; Ki (Cannabinoid receptor 1): 8220 nM; inhibition (RAW264.7 [9]): Dose-dependent effect |
| CCN(CC)c1ccc(CN([C@]23C[C@H]4C[C@H](C[C@H](C4)C2)C3)S(=O)(=O)c2ccc(OC)cc2)cc1 | 137 nM | – | – |
| CCN(CC)c1ccc(CN(c2ccc(Cl)cc2)S(=O)(=O)c2ccc(F)cc2)cc1 | 73 nM | 15 | – |
| CCN(CC)c1ccc(CN([C@]23C[C@H]4C[C@H](C[C@H](C4)C2)C3)S(=O)(=O)c2ccccc2)cc1 | 84 nM | 130 | Ki (Cannabinoid receptor 1): 11000 nM |
| CCN(CC)c1ccc(CN(c2ccc(C)cc2)S(=O)(=O)c2ccc(C)cc2)cc1 | 5.4 nM | – | – |
